Experimental data taken from ChEMBL document CHEMBL1137767, “2-(3-Aryl-2-propenoyl)-3-methylquinoxaline-1,4-dioxides: a novel cluster of tumor-specific cytotoxins which reverse multidrug resistance” (Bioorg Med Chem, 2009).

Columns and labels:
HSC-2 = assay: Cytotoxicity against human HSC2 cells after 48 hrs; type: functional; details: HSC-2, 48 h
[1] = Growth inhibition of human Molt4/C8 cells after 3 days; type: functional, cell-based; details: MOLT-4, 72 h
Summary of the method: (§1)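 Human CEM and Molt 4/C8 T-lymphocytes were grown for three days with or without serial dilutions of the compound. IC50 is the concentration that inhibits cell growth by 50%.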

[2] = Cytotoxicity against human HPLF cells after 48 hrs; type: cell-based
HSC-3 = assay: Cytotoxicity against human HSC3 cells after 48 hrs; type: functional; details: HSC-3, 48 h
[3] = biological target: T1, ATP-dependent translocase ABCB1 (Homo sapiens, UniProt P08183); assay: Reversal of P-glycoprotein-mediated multidrug resistance in human MDR1 gene transfected mouse L5178Y cells assessed as fluorescence activity ratio at 20 uM by rhodamine 123 accumulation assay; type: cell-based
T1 sequence (P08183 whole entry): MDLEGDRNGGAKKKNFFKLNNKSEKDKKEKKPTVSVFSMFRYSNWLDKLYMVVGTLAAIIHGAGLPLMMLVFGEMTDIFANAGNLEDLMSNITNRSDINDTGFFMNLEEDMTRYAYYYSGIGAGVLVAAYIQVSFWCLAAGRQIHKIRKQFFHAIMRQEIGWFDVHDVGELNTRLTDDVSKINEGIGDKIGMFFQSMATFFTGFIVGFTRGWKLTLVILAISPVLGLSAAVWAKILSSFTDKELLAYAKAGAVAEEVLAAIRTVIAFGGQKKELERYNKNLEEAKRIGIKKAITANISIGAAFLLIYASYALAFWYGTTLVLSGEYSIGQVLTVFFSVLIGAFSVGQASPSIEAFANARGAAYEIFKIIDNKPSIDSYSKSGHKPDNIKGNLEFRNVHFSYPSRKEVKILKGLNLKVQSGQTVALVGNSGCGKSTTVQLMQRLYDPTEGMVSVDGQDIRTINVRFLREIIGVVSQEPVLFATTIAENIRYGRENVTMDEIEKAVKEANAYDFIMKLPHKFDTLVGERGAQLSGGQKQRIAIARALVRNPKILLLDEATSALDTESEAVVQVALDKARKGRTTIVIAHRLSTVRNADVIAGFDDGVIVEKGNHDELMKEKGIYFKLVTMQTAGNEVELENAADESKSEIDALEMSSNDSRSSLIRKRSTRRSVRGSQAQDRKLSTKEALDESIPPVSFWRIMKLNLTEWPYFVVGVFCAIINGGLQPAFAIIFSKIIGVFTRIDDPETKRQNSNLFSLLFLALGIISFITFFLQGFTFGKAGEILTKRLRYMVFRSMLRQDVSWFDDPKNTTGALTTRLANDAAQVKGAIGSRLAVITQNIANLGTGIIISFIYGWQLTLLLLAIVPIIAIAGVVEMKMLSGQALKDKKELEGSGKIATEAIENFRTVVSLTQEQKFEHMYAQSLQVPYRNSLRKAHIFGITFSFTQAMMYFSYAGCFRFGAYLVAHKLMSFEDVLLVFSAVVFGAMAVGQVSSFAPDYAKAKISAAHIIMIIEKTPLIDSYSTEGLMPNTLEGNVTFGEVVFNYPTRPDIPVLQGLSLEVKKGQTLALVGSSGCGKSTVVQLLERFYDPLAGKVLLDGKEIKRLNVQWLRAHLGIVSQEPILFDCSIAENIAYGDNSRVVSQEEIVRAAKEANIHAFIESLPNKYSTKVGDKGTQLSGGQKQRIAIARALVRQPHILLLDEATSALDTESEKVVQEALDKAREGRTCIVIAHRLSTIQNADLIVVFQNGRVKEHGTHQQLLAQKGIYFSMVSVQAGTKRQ
Summary of the method: (§2)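 Murine L-5178Y lymphoma cells transfected with human MDR1 gene (P-gp-overexpressing), alongside parental cells, treated or untreated with compound; rhodamine 123 accumulation measured by fluorescence; FAR = ratio of fluorescence intensity in treated versus untreated cells, values above 1 taken as MDR reversal.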

[4] = Cytotoxicity against human HGF cells after 48 hrs; type: cell-based
[5] = Cytotoxicity against human HPC cells after 48 hrs; type: cell-based
HSC-4 = assay: Cytotoxicity against human HSC4 cells after 48 hrs; type: functional; details: HSC-4, 48 h
HL-60 = assay: Cytotoxicity against human HL60 cells after 48 hrs; type: functional; details: HL-60, 48 h
[6] = biological target: T1, ATP-dependent translocase ABCB1; assay: Reversal of P-glycoprotein-mediated multidrug resistance in human MDR1 gene transfected mouse L5178Y cells assessed as fluorescence activity ratio at 200 uM by rhodamine 123 accumulation assay; type: cell-based; summary of the method: as §2
CCRF-CEM = assay: Growth inhibition of human CEM cells after 3 days; type: functional, cell-based; details: 72 h; summary of the method: as §1

In the case of `Cc1c(C(=O)/C=C/c2ccc3c(c2)OCO3)[n+]([O-])c2ccccc2[n+]1[O-]`, the CC50 (HSC-2) is reported as 23 µM, the IC50 [1] is reported as 24.2 µM and the CC50 at 48 h [2] is reported as 72 µM. The CC50 (HSC-3) was 25 µM, the Ratio [3] was 1.58 and the CC50 at 48 h [4] was 75 µM. For the same molecule, the CC50 at 48 h [5] was 79 µM, the CC50 (HSC-4) was 28 µM and the CC50 (HL-60) was 13 µM. For the same molecule, the Ratio [6] was 3.67 and the IC50 (CCRF-CEM) was 28.1 µM.

For `Cc1c(C(=O)/C=C/c2ccc(Cl)c(Cl)c2)[n+]([O-])c2ccccc2[n+]1[O-]`, the CC50 (HSC-2) was 17 µM, the IC50 [1] was 10.1 µM and the CC50 at 48 h [2] was 5.7 µM. For the same molecule, the CC50 (HSC-3) was 84 µM, the Ratio [3] was 4.42 and the CC50 at 48 h [4] was 29 µM. For the same molecule, the CC50 at 48 h [5] was 13 µM, the CC50 (HSC-4) was 15 µM and the CC50 (HL-60) was 27 µM. It also gave a Ratio [6] of 11.9 and an IC50 (CCRF-CEM) of 15.4 µM.

`Cc1ccc(/C=C/C(=O)c2c(C)[n+]([O-])c3ccccc3[n+]2[O-])cc1` gave a CC50 (HSC-2) of 8.4 µM, an IC50 [1] of 8.4 µM and a CC50 at 48 h [2] of 23 µM. It also gave a CC50 (HSC-3) of 14 µM, a Ratio [3] of 9.79 and a CC50 at 48 h [4] of 32 µM. The CC50 at 48 h [5] was 40 µM, the CC50 (HSC-4) was 11 µM and the CC50 (HL-60) was 4.1 µM. It also gave a Ratio [6] of 27.2 and an IC50 (CCRF-CEM) of 22.4 µM.

In the case of `Cc1c(C(=O)/C=C/c2ccc([N+](=O)[O-])cc2)[n+]([O-])c2ccccc2[n+]1[O-]`, the CC50 (HSC-2) is reported as 55 µM, the IC50 [1] is reported as 261 µM and the CC50 at 48 h [2] is reported as 91 µM. For the same molecule, the CC50 (HSC-3) was greater than 400 µM, the Ratio [3] was 1.28 and the CC50 at 48 h [4] was 57 µM. It also gave a CC50 at 48 h [5] greater than 400 µM, a CC50 (HSC-4) of 73 µM and a CC50 (HL-60) of 262 µM. The Ratio [6] was 2.25 and the IC50 (CCRF-CEM) was 164 µM.

In the case of `Cc1c(C(=O)/C=C/c2ccc(Cl)cc2)[n+]([O-])c2ccccc2[n+]1[O-]`, the CC50 (HSC-2) is reported as 13 µM, the IC50 [1] is reported as 7.75 µM and the CC50 at 48 h [2] is reported as 12 µM. For the same molecule, the CC50 (HSC-3) was 38 µM, the Ratio [3] was 2.63 and the CC50 at 48 h [4] was 27 µM. For the same molecule, the CC50 at 48 h [5] was 21 µM, the CC50 (HSC-4) was 19 µM and the CC50 (HL-60) was 11 µM. The Ratio [6] was 5.97 and the IC50 (CCRF-CEM) was 16 µM.

`CC(=O)c1c(C)[n+]([O-])c2ccccc2[n+]1[O-]` [MEQUINDOX] gave a CC50 (HSC-2) of 196 µM, an IC50 [1] of 44.6 µM and a CC50 at 48 h [2] greater than 400 µM. The CC50 (HSC-3) was 146 µM, the Ratio [3] was 1.06 and the CC50 at 48 h [4] was greater than 400 µM. It also gave a CC50 at 48 h [5] of 352 µM, a CC50 (HSC-4) of 134 µM and a CC50 (HL-60) of 26 µM. It also gave a Ratio [6] of 1.04 and an IC50 (CCRF-CEM) of 87.4 µM.
